Data set [1] is described as follows: Brain to plasma partition coefficient, Kp of the compound in Sprague-Dawley rat model of haloperidol-induced catalepsy at 10 mg/kg, po. The class given is ADME, organism-based. Particulars: brain and plasma. The method in brief:
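Male Sprague-Dawley rats given haloperidol 0.75 mg/kg i.p., then returned to cages for 60 min. Compound 10 mg/kg was dosed orally 30 min before catalepsy testing. Plasma, brain and CSF were then assayed, and free levels reported.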

In another data set the test system is P-gp. Description: Permeability from basolateral to apical side in MDCK cells harboring P-gp. Particulars: dog, MDCK-MDR1; read-out: permeability. It is filed as ADME, cell-based, Canis lupus familiaris.
The target of the next data set is Cytochrome P450 3A4 (Homo sapiens, UniProt P08684). Kind of data set: Inhibition of CYP3A4 in human liver microsomes using midazolam as substrate preincubated for 15 mins followed by substrate addition and measured after 8 mins by LC-MS/MS analysis. It is filed as ADME. For orientation: Liver microsomes are vesicles of endoplasmic reticulum, rich in cytochrome P450 enzymes.

Another data set concerns the target Cytochrome P450 2D6 (Homo sapiens, UniProt P10635). Kind of data set: Inhibition of CYP2D6 in human liver microsomes using dextromethorphan as substrate preincubated for 15 mins followed by substrate addition and measured after 8 mins by LC-MS/MS analysis. The class given is ADME.

What is called Kp is the ratio of the level in a tissue or fluid to that in plasma or blood. For orientation: IC50 means the concentration needed to halve the response being measured. Low values mean greater potency, high ones weaker potency.

Cytochrome P450 3A4, sequence (P08684 whole entry): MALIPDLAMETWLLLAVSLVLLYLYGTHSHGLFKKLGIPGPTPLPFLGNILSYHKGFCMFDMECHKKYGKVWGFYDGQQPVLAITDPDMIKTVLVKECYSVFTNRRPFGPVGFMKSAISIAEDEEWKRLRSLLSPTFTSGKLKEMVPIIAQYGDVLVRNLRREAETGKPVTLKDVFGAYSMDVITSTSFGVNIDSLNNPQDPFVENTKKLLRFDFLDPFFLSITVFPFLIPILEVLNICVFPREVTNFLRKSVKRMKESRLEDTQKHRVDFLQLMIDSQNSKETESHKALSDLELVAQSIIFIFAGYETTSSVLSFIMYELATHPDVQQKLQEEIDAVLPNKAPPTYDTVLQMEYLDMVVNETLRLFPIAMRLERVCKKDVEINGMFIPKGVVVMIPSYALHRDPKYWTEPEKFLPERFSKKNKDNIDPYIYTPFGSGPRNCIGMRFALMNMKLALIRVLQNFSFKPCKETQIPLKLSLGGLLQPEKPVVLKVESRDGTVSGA
Cytochrome P450 2D6, sequence (P10635 whole entry): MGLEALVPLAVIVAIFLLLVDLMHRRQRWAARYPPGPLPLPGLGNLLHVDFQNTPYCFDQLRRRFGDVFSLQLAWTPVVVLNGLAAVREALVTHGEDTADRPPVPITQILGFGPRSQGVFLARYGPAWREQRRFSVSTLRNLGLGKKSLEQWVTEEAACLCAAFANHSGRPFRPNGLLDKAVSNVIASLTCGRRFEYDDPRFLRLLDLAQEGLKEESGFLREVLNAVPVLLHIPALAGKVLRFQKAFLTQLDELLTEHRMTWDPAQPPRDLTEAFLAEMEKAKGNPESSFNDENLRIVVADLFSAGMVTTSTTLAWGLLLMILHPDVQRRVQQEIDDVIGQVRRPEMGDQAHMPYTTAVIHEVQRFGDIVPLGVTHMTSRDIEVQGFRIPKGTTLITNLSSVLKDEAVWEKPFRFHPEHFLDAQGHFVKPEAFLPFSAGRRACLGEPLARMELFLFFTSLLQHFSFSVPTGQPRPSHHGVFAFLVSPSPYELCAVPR

Regarding `O=C(NC1CC(F)(F)C1)c1nsc2cc(Nc3n[nH]c4cccnc34)ccc12`, the Kp in data set [1] was 0.23. For the same compound, in the data set with P-gp, the Papp B→A was 5.4 ×10⁻⁶ cm/s. Also, the concentration for half-maximal inhibition (IC50) at Cytochrome P450 3A4 and on Cytochrome P450 2D6 was more than 30 µM each time.

(Values after ChEMBL document CHEMBL4308847, “Discovery, Structure-Activity Relationship, and Biological Characterization of a Novel Series of 6-((1 H-Pyrazolo[4,3- b]pyridin-3-yl)amino)-benzo[ d]isothiazole-3-carboxamides as Positive Allosteric Modulators of the Metabotropic Glutamate Receptor 4 (mGlu4)” (J Med Chem, 2018).)
